# Compound activity from PubChem.
# Hits are enriched below; roughly 3.1% of the tested compounds scored in any of these assays.
# OX1R antag-1: OX1R (human) antagonism; OX1R-expressing cells, FRET antagonist read-out; inhibition, % at 6.6 µM; hit rate 1.8% among 330,000; AID 485270; in the data active = inhibition mostly above about 38%, no sharp cut-off; inactive = mostly below about 40%
# GPR7 antagonist: human neuropeptides B/W receptor 1 antagonism; inhibition, % at 4.4 µM; hit rate 1.1% among 290,000; P48145; GPR7-expressing cells, fluorescence antagonist assay; in the data active = inhibition above about 16%, passing the limit was not always enough;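 also: cells stimulated with the agonist NPW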
# Target sequence (P48145 whole entry, looked up): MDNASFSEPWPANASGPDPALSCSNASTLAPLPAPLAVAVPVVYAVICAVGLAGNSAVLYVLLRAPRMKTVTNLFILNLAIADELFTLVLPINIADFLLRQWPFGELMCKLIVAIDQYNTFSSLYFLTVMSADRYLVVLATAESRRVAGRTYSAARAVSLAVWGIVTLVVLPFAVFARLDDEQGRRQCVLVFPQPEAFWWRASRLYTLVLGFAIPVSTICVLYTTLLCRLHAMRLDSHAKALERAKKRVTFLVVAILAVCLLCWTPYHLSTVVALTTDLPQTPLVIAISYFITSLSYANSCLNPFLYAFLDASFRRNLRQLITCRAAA
# GalR3 antagonist: antagonists of human GalR3; O60755; HEK293 GalR3-CNG cAMP membrane potential fluorescence; galR3 body fused to GalR1 C-terminus; inhibition, % at 3 µM; hit rate 0.44% among 360,000;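 active = inhibition above the screen-wide average plus 3 SD, cut at about 13% in these data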;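 also: forskolin and galanin both at EC90 stimulate the cells; cAMP rise reported by CNG channel membrane potential dye signal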
# Target sequence (O60755 1-299 limits assumed): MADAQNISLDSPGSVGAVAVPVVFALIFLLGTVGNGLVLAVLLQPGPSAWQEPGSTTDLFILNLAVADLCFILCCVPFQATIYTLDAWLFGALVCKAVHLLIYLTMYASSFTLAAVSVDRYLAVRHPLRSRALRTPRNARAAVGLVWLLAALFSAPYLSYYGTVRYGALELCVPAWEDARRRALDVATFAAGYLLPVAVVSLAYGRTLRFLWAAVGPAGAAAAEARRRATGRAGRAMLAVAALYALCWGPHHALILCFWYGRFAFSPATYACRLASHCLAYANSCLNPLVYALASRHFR
# OX1R antag-2: human HCRTR1 antagonism | inhibition, % at 5 µM | CHO/OX1R cells, Fluo-8 calcium fluorescence, orexin A | AID 434989 | hit rate 0.43% among 330,000;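 active = inhibition above its plate's threshold, mean inhibition of all tested compounds on the plate plus 3 SD, cut at about 37% in these data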
# CHO parental Ca: counter-screen: ATP calcium response change in parental CHO cells; parental CHO-K1, ATP-induced calcium, Fluo-8 fluorescence; inhibition, % at 5.6 µM; hit rate 0.63% among 330,000; AID 463079;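 active = inhibition above that plate's mean sample inhibition plus 3 SD, cut at about 26% in these data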
#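 Measured by: calcium-sensitive Fluo-8 fluorescence / Test system: CHO parental line / Controls: ATP-challenged DMSO wells low, unchallenged DMSO wells high / Measure: % inhibition / Compound: single nominal dose of 5.6 µM per compound / Replicates: single well per compound, no replicates / Reagent: ATP as calcium-mobilizing challenge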
# Hits are given with their value; 0 = inactive; - = no result shown.
SMILES,OX1R antag-1,GPR7 antagonist,GalR3 antagonist,OX1R antag-2,CHO parental Ca
O=C(NCCC1=CCCCC1)c1ccc(Cl)c(S(=O)(=O)N2CCOCC2)c1,0,0,0,0,0
Nc1nc(CSc2nc3ccccc3s2)nc(Nc2ccccc2)n1,92,0,-,60,0
O=S(=O)(Nc1c(O)ccc2ccccc12)c1ccccc1,64,-,0,0,0
CC(C)(C)S(=O)N1C[C@@H]2CC(=O)C=C2[C@H]1CCO (some centres undefined),-,-,0,-,-
COCCN(C(=O)COC(=O)C1CCCCC1)c1c(N)n(Cc2ccccc2)c(=O)[nH]c1=O,-,-,0,-,-
Cc1ccccc1OCc1nnc(SC(C)C(=O)O)n1Cc1ccccc1 (centres undefined),63,0,0,0,0
O=C(N[C@H](Cc1ccccc1)C(=O)N1CCN(CC(=O)N2CCCC2)CC1)[C@H]1O[C@@H](n2ccc(=O)[nH]c2=O)[C@H](O)[C@@H]1O,-,-,0,-,-
N#C/C(=N\Nc1ccc(F)cc1)C(=N)N1CCCCCC1,0,0,0,0,0
O=c1cc(C(F)(F)F)[nH]c2c(C(F)(F)F)cccc12,67.0,0,-,0,0
N/C(=N\OC(=O)c1cccc2ccccc12)c1cccnc1,53.2,0,0,0,0
Nc1ccc(-c2cc(-c3cccc(N)c3)nc(-c3ccccc3)n2)cc1,0,28.7,0,0,0
Cc1cc(NC(=O)c2ccc(Cl)c([N+](=O)[O-])c2)no1,0,0,0,0,43.3
CCOC(=O)c1c(C)oc2c1c(C(c1cccnc1)N1CCOCC1)c(O)c1ccccc12 (centres undefined),73,0,0,0,0
Cc1ccccc1C(=O)N(C)[C@H]1C[C@H]2c3[nH]c4c(-c5ccccc5)cccc4c3CCN2C(=O)[C@H]1[C@H](C)O,-,-,0,-,-
COC(=O)c1cc(C(=O)N2CCN(c3cccc(Cl)c3)CC2)cc([N+](=O)[O-])c1,0,0,0,0,0
COc1ccc2c(c1)C(=NN)c1cc(OC)ccc1-2,55,0,0,0,0
O=C(NCCn1cc(SCc2ccc(F)cc2)c2ccccc21)c1c(F)cccc1F,0,0,-,0,42.1
C=CCN=C1NC(c2ccccc2C(F)(F)F)C(C(=O)OC)=C(C)N1Cc1cccc(C(F)(F)F)c1 (centres undefined),-,-,0,-,-
N#Cc1cc([N+](=O)[O-])ccc1NC(=O)COC(=O)CN1C(=O)C2CCCCC2C1=O (centres undefined),43,-,0,0,0
CC(=O)c1ccc(OCC(=O)OCC(=O)c2ccc(S(=O)(=O)N3CCCCC3)cc2)cc1,-,-,0,-,-
Cn1c(Sc2ccc(C(=O)O)cc2[N+](=O)[O-])nnc1-c1ccccc1,56.7,0,0,0,0
Cc1cccc(OCc2n(CC(=O)OC3CC(C)CCC3C(C)C)c3ccccc3[n+]2C)c1 (centres undefined),0,61,-,48,51
FC(F)(F)c1ccc(NC(=S)NCc2ccccc2)cc1,0,24.4,0,0,29.8
COC(=O)c1cc(C(=O)N2CCOCC2)cc([N+](=O)[O-])c1,77,0,0,0,0
CN[C@H]1C[C@H]2c3[nH]c4c(-c5ccccc5)cccc4c3CCN2C[C@H]1[C@H](C)O,-,-,0,-,-
SMILES,OX1R antag-1,GPR7 antagonist,GalR3 antagonist,OX1R antag-2,CHO parental Ca
O=C(COc1ccc(F)cc1)NNC(=O)c1cc2ccccc2oc1=O,0,0,0,0,0
COC(=O)Cc1nnn2c1[C@H](C)[C@H](c1ccccc1Br)OC[C@H](C)C2,-,-,0,-,-
Cc1ccc2nc(-c3ccc(NC(=S)NC4CC(C)(C)NC(C)(C)C4)cc3)sc2c1,0,52,0,0,0
COc1ccc(C2=Nc3ccccc3N(C(=O)c3ccc(C(F)(F)F)cc3)C2C(=O)NCc2ccccc2)cc1 (centres undefined),-,-,0,-,-
Cn1cccc1/C=C(\C#N)c1ccccc1,0,0,0,0,0
COc1cccc(CN(C)C(=O)COc2cccc3c2OC(C)(C)C3)c1OC,-,-,0,-,-
Cc1ccc(C)c(-n2c3nc(=O)n(C)c(=O)c-3cc3ccccc32)c1,63.0,0,0,0,0
COc1ccc(Oc2c(Cl)cnn(-c3ccc(Cl)c(Cl)c3)c2=O)cc1,0,0,0,0,52
O=C(CCN1CCN(c2ccccc2)CC1)N/N=C/c1ccc([N+](=O)[O-])o1,71,0,0,0,0
CCSc1cc(C)nc2c(-c3ccccc3)cnn12,59,0,0,0,0
COc1ccc(-c2[nH]c3ccccc3c2SCCNC(=O)c2cc3ccccc3oc2=O)cc1,42.4,0,-,0,0
Cc1ccc(Cl)cc1NC(=O)OCCN(C)C(=O)Nc1cc(Cl)ccc1C,-,-,0,-,-
O=C(NCc1ccco1)C(c1ccco1)N(Cc1cccs1)C(=O)Cn1nnc2ccccc21 (centres undefined),0,0,0,0,0
CC1CCCN(CCCNC(=O)C2CCCN(c3ncnc4c3nc3n4CCCCC3)C2)C1 (centres undefined),0,0,0,0,0
CC(=O)C1=C(C)N(Cc2ccc(F)cc2)C(=S)NC1c1ccc(Br)cc1 (centres undefined),-,-,0,-,-
COCCN1Cc2cc(C(=O)OC)c3c(c2C1=O)c1cc(F)ccc1n3C(=O)c1ccccc1,-,-,0,-,-
O=C1COc2ccc(C(=O)COC(=O)c3ccc4ccccc4n3)cc2N1,0,0,0,0,0
Cc1ccc(C)c(S(=O)(=O)N2CCCC2CNC(=O)c2ccc([N+](=O)[O-])cc2)c1 (centres undefined),54,-,0,0,0
COC(=O)[C@@]12C[C@@H](CC(=O)N3CCC(c4ccccc4)CC3)C(=O)N(Cc3ccc4c(c3)OCO4)C1=CCC(C)(C)C2,-,-,0,-,-
N#Cc1c(-c2ccccc2)cc(-c2ccc3c(c2)OCO3)[nH]c1=O,0,-,0,0,0
N#C/C(=C\c1c(Oc2ccccc2Cl)nc2ccccn2c1=O)C(=O)NC1CCS(=O)(=O)C1 (centres undefined),0,0,0,0,0
C=CCN1C(=O)C2(NNc3ccccc3O2)c2ccccc21 (centres undefined),0,0,0,0,32.2
O=C(Nc1sc2c(c1C(=O)O)CCCC2)c1cccs1,0,0,0,0,0
COc1ccc(OC)c(NC(=O)CSc2ncnc3c2cnn3-c2ccccc2Cl)c1,0,0,-,52,53
FC(F)(F)c1ccccc1CN1CCCc2nc(-c3ccc(Br)cc3)ccc21,-,-,0,-,-
SMILES,OX1R antag-1,GPR7 antagonist,GalR3 antagonist,OX1R antag-2,CHO parental Ca
Cc1cc(N)n2ncc(-c3cccc(Br)c3)c2n1,43,0,0,0,0
CC1(C(=O)N/N=C/c2ccc([N+](=O)[O-])o2)CC1(Br)Br (centres undefined),73,0,0,0,0
Cc1ccc2nc(-c3cccc(Cl)c3)c(Cc3cccc(Cl)c3)n2c1,-,-,0,-,-
O=C(NN(C(=O)c1ccccc1)c1ccccc1)c1ccccc1,0,0,0,0,0
FC(F)Oc1ccc(NC(=S)NCc2ccccc2)cc1,0,0,0,0,0
C(=N\Nc1nc2ccccc2s1)/c1ccccn1,60,0,0,0,0
Cc1c(C(=O)N/N=C/c2ccccc2)sc(=S)n1C,91.5,0,0,0,0
